Measured values collected from several papers.
Protocols differ between the studies behind these lines.

`O=C1CCN2C(=O)c3ccccc3C2C(=O)Nc2ccccc21` (centres unmarked) has a Cmax of 617 nM (male Swiss mouse; plasma; oral; 100 mg/kg).
`CC(=O)O[C@@]12CO[C@@H]1C[C@H](O)[C@@]1(C)C(=O)[C@H](O)C3=C(C)[C@@H](OC(=O)[C@H](O)[C@@H](NC(=O)OC(C)(C)C)c4ccccc4)C[C@@](O)([C@@H](OC(=O)c4ccccc4)[C@H]21)C3(C)C` has a Cmax of 4.1 ng/mL (male Kunming mouse; plasma; oral; 20 mg/kg).
`C=CS(=O)(=O)c1ccc(Nc2nc(OCC3CCCCC3)c3nc[nH]c3n2)cc1` has a Cmax of 190 ng/mL (male BALB/c mouse; plasma; intraperitoneal; 20 mg/kg; single dose).
With `Cc1c(C(=O)O)ccc2c3n(nc12)[C@@H]1[C@H](C3)N(CC2CC2)[C@@]2(C(=O)Nc3cc(Cl)ccc32)[C@H]1c1cccc(Cl)c1F` the Cmax was 7400 nM (female mouse; plasma; oral; 5 mg/kg).
For `O=C(COc1ccc(N2C(=O)[C@@H]3[C@@H]4C=C[C@@H]([C@H]5C[C@@H]45)[C@@H]3C2=O)cc1)c1cc(Cl)cc(Cl)c1`, the Cmax was 5000 nM (mouse; brain; oral; 20 mg/kg).
For `O=C(ONc1nc2nonc2nc1Nc1ccccc1F)c1ccc(OC(F)(F)F)cc1`, the Cmax was 1.9 nM (male C57BL/6 mouse; plasma; oral; 10 mg/kg).
`Nc1ncn([C@H]2C[C@H](O)[C@@H](CO)O2)c(=O)n1` has a Cmax of 118 ng/mL (female C57BL/6 mouse; plasma; oral; 0.4 mg/kg).
For `CCN1CCN(Cc2ccc(NC(=O)c3ccc(C)c(NC(=O)c4cncc(-c5cccs5)c4)c3)cc2C(F)(F)F)CC1`, the Cmax was 488 ng/mL (mouse; plasma; intraperitoneal; 10 mg/kg; single dose).
